# Laboratory results from ChEMBL document CHEMBL2417369, “Synthesis and evaluation of heteroaryl substituted diazaspirocycles as scaffolds to probe the ATP-binding site of protein kinases” (Bioorg Med Chem, 2013).
# What was measured:
# [1] = target: Proto-oncogene tyrosine-protein kinase Src (Homo sapiens, UniProt P12931); assay: Inhibition of SRC (unknown origin) at 30 uM by microfluidic mobility shift assay relative to control
# Summary of the method: (§1)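 Single-point screen in a 24-enzyme kinase panel using a microfluidic assay. Each compound was tested at […] with ATP at roughly the Km for each enzyme. The pan-AGC inhibitor H-89 served as an internal control on every plate.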
# [2] = target: Tyrosine-protein kinase Lyn (Homo sapiens, UniProt P07948); assay: Inhibition of LYN (unknown origin) at 30 uM by microfluidic mobility shift assay relative to control; summary of the method: as §1
# [3] = target: Serine/threonine-protein kinase Chk2 (Homo sapiens, UniProt O96017); assay: Inhibition of CHK2 (unknown origin) at 30 uM by microfluidic mobility shift assay relative to control; summary of the method: as §1
# [4] = target: T1, Serine/threonine-protein kinase Chk1 (Homo sapiens) (UniProt O14757); assay: Inhibition of CHK1 (unknown origin) at 30 uM by microfluidic mobility shift assay relative to control; summary of the method: as §1
# T1 sequence (whole entry): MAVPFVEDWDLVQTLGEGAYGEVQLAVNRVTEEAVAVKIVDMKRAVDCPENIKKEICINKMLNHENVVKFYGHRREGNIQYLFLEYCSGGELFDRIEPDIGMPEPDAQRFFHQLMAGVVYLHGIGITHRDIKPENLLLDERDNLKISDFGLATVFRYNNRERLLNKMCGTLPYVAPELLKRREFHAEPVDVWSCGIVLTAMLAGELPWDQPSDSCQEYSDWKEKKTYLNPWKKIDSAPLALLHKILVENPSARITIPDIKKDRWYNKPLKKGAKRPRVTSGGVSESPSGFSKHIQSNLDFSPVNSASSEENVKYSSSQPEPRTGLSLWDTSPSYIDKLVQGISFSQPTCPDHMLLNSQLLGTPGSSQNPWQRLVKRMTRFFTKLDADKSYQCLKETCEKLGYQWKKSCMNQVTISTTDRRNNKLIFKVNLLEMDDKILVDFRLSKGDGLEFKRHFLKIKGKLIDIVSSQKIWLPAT
# [5] = target: Protein kinase C (PKC) (Homo sapiens) (UniProt O94806+P41743+P17252+P05129+Q05655+P05771+Q05513+Q02156+P24723+Q15139+Q04759); assay: Inhibition of PKC (unknown origin) at 30 uM by microfluidic mobility shift assay relative to control; summary of the method: as §1
# Homo sapiens = species on record: Homo sapiens; assay: Inhibition of PKA (unknown origin) at 30 uM by microfluidic mobility shift assay relative to control; summary of the method: as §1
# Sequence of Tyrosine-protein kinase Lyn (P07948 2-512 limits assumed): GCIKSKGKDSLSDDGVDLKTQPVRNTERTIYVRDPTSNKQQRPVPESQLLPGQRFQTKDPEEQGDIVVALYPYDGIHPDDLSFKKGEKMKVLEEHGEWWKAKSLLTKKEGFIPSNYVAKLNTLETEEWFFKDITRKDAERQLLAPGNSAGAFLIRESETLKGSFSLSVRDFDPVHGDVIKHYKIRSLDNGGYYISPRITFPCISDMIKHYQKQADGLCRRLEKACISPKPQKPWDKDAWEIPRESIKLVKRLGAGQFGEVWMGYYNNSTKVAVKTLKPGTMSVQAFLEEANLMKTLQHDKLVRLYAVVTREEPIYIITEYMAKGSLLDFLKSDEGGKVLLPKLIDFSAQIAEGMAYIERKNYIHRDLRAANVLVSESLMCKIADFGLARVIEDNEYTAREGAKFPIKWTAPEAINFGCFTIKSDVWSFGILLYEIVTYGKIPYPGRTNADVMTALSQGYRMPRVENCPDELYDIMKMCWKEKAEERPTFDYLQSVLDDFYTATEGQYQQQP
# Sequence of Serine/threonine-protein kinase Chk2 (O96017 whole entry): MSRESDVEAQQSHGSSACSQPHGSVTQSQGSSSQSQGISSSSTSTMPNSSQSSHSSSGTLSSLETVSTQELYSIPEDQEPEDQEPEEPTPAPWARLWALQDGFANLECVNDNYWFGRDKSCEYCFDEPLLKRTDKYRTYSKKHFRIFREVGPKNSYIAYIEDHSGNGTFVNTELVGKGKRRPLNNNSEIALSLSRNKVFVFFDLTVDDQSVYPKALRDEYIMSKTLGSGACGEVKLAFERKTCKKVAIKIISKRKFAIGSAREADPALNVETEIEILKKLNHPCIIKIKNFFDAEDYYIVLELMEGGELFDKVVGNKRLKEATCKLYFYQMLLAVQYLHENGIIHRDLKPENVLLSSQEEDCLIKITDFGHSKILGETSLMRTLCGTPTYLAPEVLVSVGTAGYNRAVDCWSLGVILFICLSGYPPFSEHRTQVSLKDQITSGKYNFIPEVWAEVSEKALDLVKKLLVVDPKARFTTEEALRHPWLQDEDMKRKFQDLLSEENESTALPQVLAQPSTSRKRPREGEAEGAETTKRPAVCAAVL
# Sequence of Proto-oncogene tyrosine-protein kinase Src (P12931 2-536 limits assumed): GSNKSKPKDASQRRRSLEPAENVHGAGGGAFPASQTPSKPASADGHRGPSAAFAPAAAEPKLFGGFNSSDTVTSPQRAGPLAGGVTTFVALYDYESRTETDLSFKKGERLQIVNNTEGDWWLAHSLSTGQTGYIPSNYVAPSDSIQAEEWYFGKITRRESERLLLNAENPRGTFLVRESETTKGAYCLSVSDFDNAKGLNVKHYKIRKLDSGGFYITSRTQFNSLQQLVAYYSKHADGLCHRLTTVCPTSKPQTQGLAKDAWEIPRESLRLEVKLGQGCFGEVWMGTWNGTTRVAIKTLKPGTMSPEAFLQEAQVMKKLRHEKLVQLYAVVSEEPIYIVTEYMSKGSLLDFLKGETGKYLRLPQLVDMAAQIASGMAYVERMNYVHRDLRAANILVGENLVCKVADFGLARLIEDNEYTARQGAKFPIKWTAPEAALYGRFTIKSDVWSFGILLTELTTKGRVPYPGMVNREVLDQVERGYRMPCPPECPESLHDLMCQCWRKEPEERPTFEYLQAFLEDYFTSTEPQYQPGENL
SMILES,inhibition [1] [%],inhibition [2] [%],inhibition [3] [%],inhibition [4] [%],inhibition [5] [%],inhibition (Homo sapiens) [%]
c1nc(N2CCC3(CCCCN3)CC2)c2nc[nH]c2n1,25,52,58,85,0,98
c1nc(N2CCC3(CCCNC3)CC2)c2nc[nH]c2n1,70,70,72,97,41,100
O=S(=O)(c1cccc2cnccc12)N1CCCC2(CCCNC2)C1 (stereo not given),21,19,23,94,0,79
NC1(Cc2ccccc2)CCN(S(=O)(=O)c2cccc3cnccc23)CC1,6,10,8,4,12,80
NC1(Cc2ccccc2)CCN(c2ncnc3[nH]cnc23)CC1,63,72,74,62,0,96
O=S(=O)(c1cccc2cnccc12)N1CCC2(CCCCN2)CC1,12,18,26,0,0,89
O=S(=O)(c1cccc2cnccc12)N1CCC2(CCCN2)CC1,10,11,50,10,22,92
O=S(=O)(c1cccc2cnccc12)N1CCC2(CCCNC2)CC1,35,5,65,8,9,77
O=S(=O)(c1cccc2cnccc12)N1CCC2(CCNC2)CC1,10,3,59,46,0,76
O=S(=O)(c1cccc2cnccc12)N1CCCC12CCNCC2,5,3,12,15,5,77
O=S(=O)(c1cccc2cnccc12)N1CCCC2(CCNCC2)C1,5,9,13,2,4,83
c1ccc(C2CCC3(CCN(c4ncnc5[nH]cnc45)CC3)NC2)cc1 (stereo not given),33,44,44,69,0,96
c1nc(N2CCC3(CCCCC3)CC2)c2nc[nH]c2n1,32,21,25,17,2,55
c1nc(N2CCC3(CCCCO3)CC2)c2nc[nH]c2n1,49,35,47,22,0,77
c1nc(N2CCC3(CCCN3)CC2)c2nc[nH]c2n1,24,20,81,85,0,98
c1nc(N2CCC3(CCCOC3)CC2)c2nc[nH]c2n1,41,34,28,26,7,67
c1nc(N2CCC3(CCNC3)CC2)c2nc[nH]c2n1,61,65,64,84,26,99
c1nc(N2CCCC23CCNCC3)c2nc[nH]c2n1,6,5,26,8,0,39
c1nc(N2CCCC3(CCCNC3)C2)c2nc[nH]c2n1 (stereo not given),5,2,26,37,3,89
c1nc(N2CCCC3(CCNCC3)C2)c2nc[nH]c2n1,19,33,35,71,21,98
O=C(O)C1CCC2(CCN(c3ncnc4[nH]cnc34)CC2)NC1 (racemic),20,16,2,0,0,78
CN(C)C(=O)C1CCC2(CCN(c3ncnc4[nH]cnc34)CC2)NC1 (racemic),16,14,27,54,6,86
CNC(=O)C1CCC2(CCN(c3ncnc4[nH]cnc34)CC2)NC1 (racemic),24,26,34,70,0,95
COC(=O)C1CCC2(CCN(c3ncnc4[nH]cnc34)CC2)NC1 (racemic),26,16,16,36,0,87
O=C(C1CCC2(CCN(c3ncnc4[nH]cnc34)CC2)NC1)N1CCOCC1 (racemic),15,17,29,65,18,85
O=S(=O)(c1cccc2cnccc12)N1CCC2(CC1)CC(O)CCN2 (racemic),18,25,50,60,0,92
O=S(=O)(c1cccc2cnccc12)N1CCC2(CCC(O)CN2)CC1 (racemic),29,23,59,0,0,90
OC1CCC2(CCN(c3ncnc4[nH]cnc34)CC2)NC1 (racemic),38,26,53,71,0,99
OC1CCNC2(CCN(c3ncnc4[nH]cnc34)CC2)C1 (racemic),22,39,44,80,0,98
OCC1CCC2(CCN(c3ncnc4[nH]cnc34)CC2)NC1 (racemic),34,16,56,27,0,98
